Reference: the M2OR odorant receptor database

Key:
Settings in all cases: stereoisomer not certain
O1440 = tested on: T1, O1440
T1 sequence (whole entry): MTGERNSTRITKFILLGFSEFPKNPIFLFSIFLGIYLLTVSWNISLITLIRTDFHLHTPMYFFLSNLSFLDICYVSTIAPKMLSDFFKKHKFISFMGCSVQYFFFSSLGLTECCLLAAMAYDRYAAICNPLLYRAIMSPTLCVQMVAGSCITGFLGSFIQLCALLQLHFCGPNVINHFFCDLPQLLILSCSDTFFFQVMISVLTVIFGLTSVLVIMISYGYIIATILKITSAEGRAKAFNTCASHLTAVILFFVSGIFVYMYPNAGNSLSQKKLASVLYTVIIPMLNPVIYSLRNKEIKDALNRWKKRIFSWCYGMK
Outline: (§1)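 Each entry records the cell line, G-protein, co-transfected protein and tags used. Methods varied with the source, often transient luciferase assays in mammalian cell lines. A receptor–molecule pair is called responsive (active) if the original authors judged its signal statistically different from baseline and non-responsive (inactive) otherwise.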

O14A2 I133V = tested on: T2, O14A2 I133V
T2 sequence (whole entry): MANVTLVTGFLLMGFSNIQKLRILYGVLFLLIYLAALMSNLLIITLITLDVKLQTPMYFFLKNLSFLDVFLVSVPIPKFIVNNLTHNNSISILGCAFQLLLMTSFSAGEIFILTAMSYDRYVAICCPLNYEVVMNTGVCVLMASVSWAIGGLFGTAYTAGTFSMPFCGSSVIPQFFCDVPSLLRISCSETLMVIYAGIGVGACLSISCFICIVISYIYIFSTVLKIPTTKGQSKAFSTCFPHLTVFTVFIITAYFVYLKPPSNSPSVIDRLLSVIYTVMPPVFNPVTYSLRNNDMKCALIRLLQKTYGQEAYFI
Outline: as §1

O14CZ = tested on: T3, O14CZ
T3 sequence (whole entry): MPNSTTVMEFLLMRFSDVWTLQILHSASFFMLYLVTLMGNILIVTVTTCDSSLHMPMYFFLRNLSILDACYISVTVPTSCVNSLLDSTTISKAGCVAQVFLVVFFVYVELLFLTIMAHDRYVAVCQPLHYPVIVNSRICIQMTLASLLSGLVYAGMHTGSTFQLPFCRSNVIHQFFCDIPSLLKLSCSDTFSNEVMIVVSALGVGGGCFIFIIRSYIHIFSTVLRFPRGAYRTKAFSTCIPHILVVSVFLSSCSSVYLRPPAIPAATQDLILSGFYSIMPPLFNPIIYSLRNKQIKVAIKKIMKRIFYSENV
Outline: as §1

O14I1 V36A D50N Y216C = tested on: T4, O14I1 V36A D50N Y216C
T4 sequence (whole entry): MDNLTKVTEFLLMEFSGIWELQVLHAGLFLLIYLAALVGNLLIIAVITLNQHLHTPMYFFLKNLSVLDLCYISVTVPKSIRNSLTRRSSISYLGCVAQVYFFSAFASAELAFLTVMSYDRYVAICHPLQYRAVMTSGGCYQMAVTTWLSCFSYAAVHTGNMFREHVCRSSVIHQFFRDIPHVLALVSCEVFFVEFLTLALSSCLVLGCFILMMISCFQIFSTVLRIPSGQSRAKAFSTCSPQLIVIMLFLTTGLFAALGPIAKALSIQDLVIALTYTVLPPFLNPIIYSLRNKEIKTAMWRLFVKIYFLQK
Outline: as §1

O14J1 N3Y = tested on: T5, O14J1 N3Y
T5 sequence (whole entry): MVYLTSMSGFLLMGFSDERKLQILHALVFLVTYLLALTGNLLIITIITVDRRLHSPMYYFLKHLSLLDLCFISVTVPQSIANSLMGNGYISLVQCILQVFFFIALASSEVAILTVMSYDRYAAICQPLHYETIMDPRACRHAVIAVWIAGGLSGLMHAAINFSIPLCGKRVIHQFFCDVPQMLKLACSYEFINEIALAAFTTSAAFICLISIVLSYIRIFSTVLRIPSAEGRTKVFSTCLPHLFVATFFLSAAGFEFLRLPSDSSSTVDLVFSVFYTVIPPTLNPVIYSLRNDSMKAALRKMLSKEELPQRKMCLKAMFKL
Outline: as §1

O14K1 D119Y = tested on: T6, O14K1 D119Y
T6 sequence (whole entry): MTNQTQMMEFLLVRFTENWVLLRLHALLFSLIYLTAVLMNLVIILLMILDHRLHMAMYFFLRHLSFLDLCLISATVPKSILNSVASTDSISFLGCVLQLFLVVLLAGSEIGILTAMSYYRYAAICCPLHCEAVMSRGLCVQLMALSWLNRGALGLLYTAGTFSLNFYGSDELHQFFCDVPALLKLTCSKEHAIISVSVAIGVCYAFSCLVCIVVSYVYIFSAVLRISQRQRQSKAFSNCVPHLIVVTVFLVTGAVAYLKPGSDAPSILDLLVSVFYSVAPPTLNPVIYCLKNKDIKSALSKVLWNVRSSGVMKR
Outline: as §1

O2A25 = tested on: T7, O2A25
T7 sequence (whole entry): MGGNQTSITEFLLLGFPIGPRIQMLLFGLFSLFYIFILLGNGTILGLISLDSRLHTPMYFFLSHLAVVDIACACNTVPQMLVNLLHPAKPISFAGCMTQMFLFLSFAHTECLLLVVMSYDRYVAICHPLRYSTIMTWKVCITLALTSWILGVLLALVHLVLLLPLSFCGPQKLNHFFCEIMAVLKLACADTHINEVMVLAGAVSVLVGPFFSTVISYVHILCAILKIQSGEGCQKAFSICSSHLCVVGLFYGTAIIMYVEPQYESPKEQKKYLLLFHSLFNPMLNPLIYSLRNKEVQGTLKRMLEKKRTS
Outline: as §1

O2AE1 = tested on: T8, O2AE1
T8 sequence (whole entry): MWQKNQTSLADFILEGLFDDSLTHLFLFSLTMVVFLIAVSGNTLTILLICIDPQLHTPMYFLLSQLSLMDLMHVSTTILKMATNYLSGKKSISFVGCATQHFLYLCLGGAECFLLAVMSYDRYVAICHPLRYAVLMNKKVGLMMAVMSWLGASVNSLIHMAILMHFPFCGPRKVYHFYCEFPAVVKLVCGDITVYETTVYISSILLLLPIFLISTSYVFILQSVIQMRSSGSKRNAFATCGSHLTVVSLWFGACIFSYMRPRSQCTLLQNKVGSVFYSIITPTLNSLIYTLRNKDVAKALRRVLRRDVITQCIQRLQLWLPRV
Outline: as §1

O2AJ1 = tested on: T9, O2AJ1
T9 sequence (whole entry): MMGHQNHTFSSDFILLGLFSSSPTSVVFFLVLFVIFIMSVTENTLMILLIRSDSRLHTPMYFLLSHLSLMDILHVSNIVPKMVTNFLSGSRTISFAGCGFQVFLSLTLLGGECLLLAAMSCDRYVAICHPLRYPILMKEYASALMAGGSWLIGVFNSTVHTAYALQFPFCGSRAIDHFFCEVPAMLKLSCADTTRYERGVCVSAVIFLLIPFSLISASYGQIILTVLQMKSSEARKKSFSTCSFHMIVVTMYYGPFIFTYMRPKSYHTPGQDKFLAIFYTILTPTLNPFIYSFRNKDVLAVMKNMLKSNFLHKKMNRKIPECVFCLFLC
Outline: as §1

O2AK2 S99N = tested on: T10, O2AK2 S99N
T10 sequence (whole entry): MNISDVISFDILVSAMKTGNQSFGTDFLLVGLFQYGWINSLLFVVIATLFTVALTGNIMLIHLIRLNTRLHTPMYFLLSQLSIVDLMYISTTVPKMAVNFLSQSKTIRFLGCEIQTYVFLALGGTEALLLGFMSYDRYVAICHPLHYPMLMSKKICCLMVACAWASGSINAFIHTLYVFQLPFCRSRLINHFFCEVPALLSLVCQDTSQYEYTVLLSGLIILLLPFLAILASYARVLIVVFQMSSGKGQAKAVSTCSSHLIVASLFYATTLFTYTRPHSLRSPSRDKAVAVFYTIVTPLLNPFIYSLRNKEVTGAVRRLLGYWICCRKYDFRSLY
Outline: as §1

Measured: odorant receptor agonist call

CC1CCCCCCCCCCCC(=O)C1 (stereo not given)
active: O1440

CCC1OC(C)=C(O)C1=O (stereo not given)
not listed: O1440
inactive: all other assays above

Cc1cnc(C)c(C)n1
not listed: O1440
inactive: all other assays above

CC1C(C)(C)C2=C(C(=O)CCC2)C1(C)C (stereo not given)
active: O1440

CCC(=O)OCC(C)(C)OC(C)C1CCCC(C)(C)C1 (stereo not given)
inactive: O1440

CC1CC=CCCCCCCCCC(=O)C1 (stereo not given)
active: O1440

CCCCCCCC(=O)CCCCCCC
inactive: O1440

CC1CC=CCCCCCCCCCC(=O)C1 (stereo not given)
active: O1440

c1ccc2ncccc2c1
active: O2A25

O=C1CCCCCCCCCC1
inactive: O1440

CCCCCCCCCCCCCC(C)=O
active: O1440

CC1=C(O)C(=O)C(C)O1 (stereo not given)
not listed: O1440
inactive: all other assays above

CCCCCCC=CCCC=O
not listed: O1440 | O2AJ1
inactive: all other assays above

CC1CCCCCCCCCCCCC(=O)C1 (stereo not given)
active: O1440

OC1CCCCCCCCCCCCCC1
active: O1440

O=C1CCCCCCC=CCCCCCCC1
active: O1440

CCC1OC(=O)C(O)=C1C (stereo not given)
not listed: O1440
inactive: all other assays above

O=C1CCCCCCCCCCCCCC1
active: O1440

O=C1CCCC=CCCCCCCCCCC1
active: O1440

O=C1CCCCCCCCC1
inactive: O1440

CC(=O)c1c(C)c([N+](=O)[O-])c(C(C)(C)C)c([N+](=O)[O-])c1C
active: O1440

CC1=C(O)C(=O)OC1C (stereo not given)
not listed: O1440
inactive: all other assays above

CCCC(S)CCOC(C)=O (stereo not given)
not listed: O1440
inactive: all other assays above

CC1=NC(C)C(C)S1 (stereo not given)
not listed: O1440
inactive: all other assays above

O=C1CCCCCC=CCCCCCCCCO1
active: O1440

C1CCCCCCCCCCCCCC1
inactive: O1440

O=C1C=CCCCCCCCCCCCCO1
active: O1440
